# Measurements of several laboratories.
# Lines come from different studies, so protocols differ.
# Target: Serine/threonine-protein kinase STK11 (STK11, Homo sapiens, UniProt Q15831)
# One construct used (Q15831 1-433): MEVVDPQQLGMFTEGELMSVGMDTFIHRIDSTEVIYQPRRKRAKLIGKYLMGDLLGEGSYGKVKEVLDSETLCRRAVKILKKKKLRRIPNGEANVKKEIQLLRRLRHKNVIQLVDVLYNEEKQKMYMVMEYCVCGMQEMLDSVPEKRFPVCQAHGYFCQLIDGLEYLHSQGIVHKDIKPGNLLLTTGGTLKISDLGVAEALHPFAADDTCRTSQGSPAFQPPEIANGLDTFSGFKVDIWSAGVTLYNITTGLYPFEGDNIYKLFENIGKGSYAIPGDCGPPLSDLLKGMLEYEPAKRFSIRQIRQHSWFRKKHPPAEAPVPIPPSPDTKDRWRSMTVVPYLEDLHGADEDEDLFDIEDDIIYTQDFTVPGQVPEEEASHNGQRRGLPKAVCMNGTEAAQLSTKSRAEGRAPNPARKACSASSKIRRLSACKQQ
SMILES,effect on,action,method,tested at,measurement,value
CCS(=O)(=O)c1cc2cc(C[C@](O)(CC(C)(C)c3ccc(F)cc3C(N)=O)C(F)(F)F)[nH]c2cn1,cell-free assay,,competition with immobilised ligand,1 µM,remaining binding,100%
Oc1cccc(-c2nc(N3CCOCC3)c3oc4ncccc4c3n2)c1,enzyme activity,inhibitor,,10 µM,remaining activity,62%
Cc1sc(C(=O)NC2COC2)cc1-n1cc(NC(=O)Nc2c(F)cccc2Cl)cn1,enzyme activity,inhibitor,,10 µM,remaining activity,97.6%
Cc1ccc(Nc2nccc(N(C)c3ccc4c(C)n(C)nc4c3)n2)cc1S(N)(=O)=O,enzyme activity,inhibitor,,10 µM,inhibition,-2%
Cc1ccc(NC(=O)c2ccc(CN3CCN(C)CC3)cc2)cc1Nc1nc(-c2cccnc2)cs1,cell-free assay,,,0.5 µM,remaining signal,102%
O=C(Nc1cnn(-c2csc(C(=O)NC3COC3)c2)c1)Nc1ccccc1Cl,enzyme activity,inhibitor,,5 µM,remaining activity,118%
CCCCN(CCCC)C(=O)CN1C[C@@H](c2cc(OC)c3c(c2)OCO3)[C@H](C(=O)O)[C@H]1CC(C)(C)CCC,cell-free assay,,competition with immobilised ligand,1 µM,remaining binding,82.2%
O=C1NC(=O)c2cc(Nc3ccc(F)cc3)c(Nc3ccc(F)cc3)cc21,cell-free assay,,,0.5 µM,remaining signal,98.2%
COc1cc(/C=C/C(=O)CC(=O)/C=C/c2ccc(O)c(OC)c2)ccc1O,enzyme activity,inhibitor,,1 µM,activity vs control,95%
CCCOc1ccc(OC)c(F)c1C(=O)c1ccc(C(=O)N[C@@H]2CNC[C@H]2NC(=O)c2ccc3[nH]ncc3c2)cc1,enzyme activity,inhibitor,,10 µM,remaining activity,92%
Cc1c[nH]c2nccc(Oc3c(F)cc(Nc4cc(Cl)nc(N)n4)cc3F)c12,cell-free assay,,competition with immobilised ligand,0.1 µM,remaining binding,100%
Cc1cc(NC(=O)c2cccc3cc(-c4cccc5[nH]nc(N)c45)ccc23)ccc1F,enzyme activity,inhibitor,,0.1 µM,activity vs control,97%
COc1cc2ncnc(Nc3ccc(F)c(Cl)c3)c2cc1OCCCN1CCOCC1,cell-free assay,,,0.5 µM,remaining signal,106%
COc1cc(Nc2cnc(C#N)c(O[C@H](C)CN(C)C)n2)ncc1-c1cnn(C)c1,enzyme activity,inhibitor,radiometric,10 µM,remaining activity,64%
Cn1c(=O)n(-c2ccc(C(C)(C)C#N)cc2)c2c3cc(-c4cnc5ccccc5c4)ccc3ncc21,enzyme activity,inhibitor,,10 µM,remaining activity,105%
CCN(CC)c1ccc(C2=NNC(=O)CC2C)cc1[N+](=O)[O-] (stereo not shown),enzyme activity,inhibitor,,10 µM,remaining activity,91%
N#CC1(c2ccccn2)CCN(Cc2cc(C(=O)N3CCCC3)c(=O)n3ccccc23)CC1,cell-free assay,,competition with immobilised ligand,1 µM,remaining binding,77%
COc1cc(Cl)c(C(=O)N[C@@H](CN[C@H]2CC[C@@H](N)CC2)Cc2ccc(C#N)cc2)cc1-c1ccc(CN[C@H](C)c2ccc(C)cc2)o1,enzyme activity,inhibitor,,1 µM,remaining activity,101%
CS(=O)(=O)c1cc(C2(NC(=O)c3cncc4c3cnn4-c3ccc(F)cc3)CC2)ccn1,cell-free assay,,competition with immobilised ligand,1 µM,remaining binding,100%
Cc1ccc(NC(=O)c2ccc(C)c(C(F)(F)F)c2)cc1C#Cc1nn(C2CCC(O)CC2)c2ncnc(N)c12 (stereo not shown),cell-free assay,,,10 µM,remaining signal,94%
FC(F)(F)Oc1cccc(-c2cnc3ccc(-c4ccncc4)nn23)c1,enzyme activity,inhibitor,radiometric,5 µM,activity vs control,106%
CCC(=O)N[C@H]1CC[C@@H](C(=O)N(C)c2ccc(-c3nc4ccccc4o3)cc2)C1,cell-free assay,,competition with immobilised ligand,1 µM,remaining binding,100%
CCN(CC)CCNC(=O)c1c(C)[nH]c(/C=C2\C(=O)Nc3ccc(F)cc32)c1C,enzyme activity,inhibitor,,10 µM,inhibition,3%
O=c1nc(-c2ccccn2)sc2ccccc12,binding,,competition with immobilised ligand,1 µM,remaining binding,79%
CN(c1nccc(-c2cnn3ncccc23)n1)C1CC1,cell-free assay,,,1 µM,remaining signal,100%
